Measured values taken from ChEMBL document CHEMBL1122285, “New myocardial imaging agents: stabilization of radioiodine as a terminal vinyl iodide moiety on tellurium fatty acids” (J Med Chem, 1983).

Assays:
[1] = test system: Rattus norvegicus; assay: Tested for distribution of radioactivity of iodine 125 in blood of rat after 60 min of intravenous administration; format: ADME, organism-based; conditions: in vivo, 1 h
Procedure, shortened: (§1)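 Fischer 344 rats, four per time point, under ether anaesthesia. Each received ~8.6 μCi of 125I-labelled fatty acid (sp act ~20 mCi/mmol) by lateral tail vein in 0.5 mL 6% bovine serum albumin with 10% final ethanol, filtered before injection. Percent injected dose/g was calculated against injectate standards and reported as mean (range). Thyroid weight was taken as body weight × 7.5 mg/100 g.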

[2] = test system: Rattus norvegicus; assay: Tested for distribution of radioactivity of iodine 125 in thyroid of rat after 2 hr of intravenous administration; format: ADME, organism-based, Thyroid gland; conditions: in vivo; procedure, shortened: as §1
[3] = Tested for distribution of radioactivity of iodine 125 in kidney of rat after 60 min of intravenous administration; format: ADME; conditions: in vivo, 1 h; procedure, shortened: as §1
[4] = test system: Rattus norvegicus; assay: Tested for distribution of radioactivity of iodine 125 in liver of rat after 2 hr of intravenous administration; format: ADME, organism-based; conditions: in vivo; procedure, shortened: as §1
[5] = test system: Rattus norvegicus; assay: Tested for distribution of radioactivity of iodine 125 in kidney of rat after 4 hours of intravenous administration; format: ADME, organism-based; conditions: in vivo; procedure, shortened: as §1
[6] = test system: Rattus norvegicus; assay: Tested for distribution of radioactivity of iodine 125 in blood of rat after 2 hour of intravenous administration; format: ADME, organism-based; conditions: in vivo; procedure, shortened: as §1
[7] = test system: Rattus norvegicus; assay: Tested for distribution of radioactivity iodine 125 in heart of rat after 30 min of intravenous administration (value in parentheses indicates range); format: ADME, organism-based; conditions: in vivo, 0.5 h; procedure, shortened: as §1
[8] = test system: Rattus norvegicus; assay: Tested for distribution of radioactivity of iodine 125 in blood of rat after 5 min of intravenous administration; format: ADME, organism-based; conditions: in vivo; procedure, shortened: as §1
[9] = test system: Rattus norvegicus; assay: Tested for distribution of radioactivity of iodine 125 in liver of rat after 4 hr of intravenous administration; format: ADME, organism-based; conditions: in vivo; procedure, shortened: as §1
[10] = test system: Rattus norvegicus; assay: Tested for distribution of radioactivity of iodine 125 in thyroid of rat after 5 min of intravenous administration; format: ADME, organism-based, Thyroid gland; conditions: in vivo; procedure, shortened: as §1
[11] = test system: Rattus norvegicus; assay: Tested for distribution of radioactivity of iodine 125 in liver of rat after 30 min of intravenous administration; format: ADME, organism-based; conditions: in vivo, 0.5 h; procedure, shortened: as §1
[12] = test system: Rattus norvegicus; assay: Tested for distribution of radioactivity of iodine 125 in thyroid of rat after 4 hr of intravenous administration; format: ADME, organism-based, Thyroid gland; conditions: in vivo; procedure, shortened: as §1
[13] = test system: Rattus norvegicus; assay: Tested for distribution of radioactivity in heart of rat after 2 hours of intravenous administration; format: ADME, organism-based; conditions: in vivo; procedure, shortened: as §1
[14] = test system: Rattus norvegicus; assay: Tested for distribution of radioactivity of iodine 125 in lungs of rat after 5 min of intravenous administration; format: ADME, organism-based, Lung; conditions: in vivo; procedure, shortened: as §1
[15] = test system: Rattus norvegicus; assay: Tested for distribution of radioactivity of iodine 125 in heart of rat after 5 min of intravenous administration; format: ADME, organism-based; conditions: in vivo; procedure, shortened: as §1
[16] = test system: Rattus norvegicus; assay: Tested for distribution of radioactivity of iodine 125 in kidney of rat after 30 min of intravenous administration; format: ADME, organism-based; conditions: in vivo, 0.5 h; procedure, shortened: as §1
[17] = test system: Rattus norvegicus; assay: Tested for distribution of radioactivity of iodine 125 in kidney of rat after 5 min of intravenous administration; format: ADME, organism-based; conditions: in vivo; procedure, shortened: as §1
[18] = test system: Rattus norvegicus; assay: Tested for distribution of radioactivity of iodine 125 in thyroid of rat after 60 min of intravenous administration; format: ADME, organism-based, Thyroid gland; conditions: in vivo, 1 h; procedure, shortened: as §1
[19] = test system: Rattus norvegicus; assay: Tested for distribution of radioactivity of iodine 125 in lungs of rat after 30 min of intravenous administration; format: ADME, organism-based, Lung; conditions: in vivo, 0.5 h; procedure, shortened: as §1
[20] = test system: Rattus norvegicus; assay: Tested for distribution of radioactivity of iodine 125 in liver of rat after 60 min of intravenous administration; format: ADME, organism-based; conditions: in vivo, 1 h; procedure, shortened: as §1
[21] = test system: Rattus norvegicus; assay: Tested for distribution of radioactivity iodine 125 in heart of rat after 4 hours of intravenous administration; format: ADME, organism-based; conditions: in vivo; procedure, shortened: as §1
[22] = test system: Rattus norvegicus; assay: Tested for distribution of radioactivity of iodine 125 in blood of rat after 30 min of intravenous administration; format: ADME, organism-based; conditions: in vivo, 0.5 h; procedure, shortened: as §1
[23] = test system: Rattus norvegicus; assay: Tested for distribution of radioactivity of iodine 125 in lungs of rat after 60 min of intravenous administration; format: ADME, organism-based, Lung; conditions: in vivo, 1 h; procedure, shortened: as §1
[24] = test system: Rattus norvegicus; assay: Tested for distribution of radioactivity of iodine 125 in kidney of rat after 2 hours of intravenous administration; format: ADME, organism-based; conditions: in vivo; procedure, shortened: as §1
[25] = test system: Rattus norvegicus; assay: Tested for distribution of radioactivity of iodine 125 in liver of rat after 5 min of intravenous administration; format: ADME, organism-based; conditions: in vivo; procedure, shortened: as §1
[26] = test system: Rattus norvegicus; assay: Tested for distribution of radioactivity iodine 125 in heart of rat after 60 min of intravenous administration; format: ADME, organism-based; conditions: in vivo, 1 h; procedure, shortened: as §1
[27] = test system: Rattus norvegicus; assay: Tested for distribution of radioactivity of iodine 125 in lungs of rat after 2 hours of intravenous administration; format: ADME, organism-based, Lung; conditions: in vivo; procedure, shortened: as §1
[28] = test system: Rattus norvegicus; assay: Tested for distribution of radioactivity of iodine 125 in thyroid of rat after 30 min of intravenous administration; format: ADME, organism-based, Thyroid gland; conditions: in vivo, 0.5 h; procedure, shortened: as §1
[29] = test system: Rattus norvegicus; assay: Tested for distribution of radioactivity of iodine 125 in blood of rat after 4 hours of intravenous administration; format: ADME, organism-based; conditions: in vivo; procedure, shortened: as §1

Work on `O=C(O)CCCCC[Te]CCCCCCCCC/C=C/I` yielded an Injected dose/g [1] of 0.22%, an Injected dose/g [2] of 43.8% and an Injected dose/g [3] of 0.95%. For the same molecule, the Injected dose/g [4] was 4.78%, the Injected dose/g [5] was 0.77% and the Injected dose/g [6] was 0.23%. The Injected dose/g [7] was 2.78%, the Injected dose/g [8] was 0.26% and the Injected dose/g [9] was 4.4%. For the same molecule, the Injected dose/g [10] was 8.54%, the Injected dose/g [11] was 5.63% and the Injected dose/g [12] was 69.8%. For the same molecule, the Injected dose/g [13] was 2.86%, the Injected dose/g [14] was 1.29% and the Injected dose/g [15] was 3.47%. For the same molecule, the Injected dose/g [16] was 0.89%, the Injected dose/g [17] was 1.05% and the Injected dose/g [18] was 22.2%. For the same molecule, the Injected dose/g [19] was 0.96%, the Injected dose/g [20] was 5.33% and the Injected dose/g [21] was 2.37%. The Injected dose/g [22] was 0.22%, the Injected dose/g [23] was 1% and the Injected dose/g [24] was 0.88%. It also gave an Injected dose/g [25] of 6.18%, an Injected dose/g [26] of 2.96% and an Injected dose/g [27] of 1%. For the same molecule, the Injected dose/g [28] was 13.5% and the Injected dose/g [29] was 0.27%.
